Assay [1] deals with Trichophyton benhamiae. Briefly: Antifungal activity against Trichophyton mentagrophytes. Particulars: for MIC: Trichophyton benhamiae. In kind it is functional, Arthroderma benhamiae. Summed up:
(§1)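 Agar-well diffusion on Sabouraud agar at pH 5.7. Plates were lawned with a saline spore suspension (one loopful in 3 ml), decanted and dried 1 h at 37 °C. Compounds in DMSO went into punched wells, with a DMSO solvent control. Plates were run in triplicate and kept at 37 °C for 3-4 days, with inhibition-zone diameter as read-out.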

In assay [2] the test system is Pseudomonas aeruginosa. Briefly: Antibacterial activity against Pseudomonas aeruginosa ATCC 27853. In kind it is functional. Particulars: for MIC: Pseudomonas aeruginosa, ATCC 27853. In short, it runs like this: (§2)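 MIC by serial dilution in Mueller-Hinton broth tubes, pH adjusted to 5.0 with phosphate buffer. A standardized bacterial suspension was inoculated and incubated 16-18 h at 37 °C, and MIC was read as the lowest concentration with no visible growth. Zones were also measured in agar wells on seeded plates, with compounds in DMSO and a DMSO control, triplicate plates, 37 °C for 3-4 days.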

Assay [3] has as its system Escherichia coli. The assay is described as follows: Antibacterial activity against Escherichia coli ATCC 25922. Type of assay: functional. Particulars: for MIC: Escherichia coli, ATCC 25922. Summed up:
as §2

In assay [4] the test system is Aspergillus fumigatus. The assay is described as follows: Antifungal activity against Aspergillus fumigatus NCIM 902. Type of assay: functional. The following applies: for MIC: Aspergillus fumigatus, NCIM 902.
The test system of assay [5] is Talaromyces marneffei. The assay is described as follows: Antifungal activity against Penicillium marneffei. Particulars: for MIC: Talaromyces marneffei. In kind it is functional. Summed up: as §1
In assay [6] the test system is Staphylococcus aureus. Briefly: Antibacterial activity against Staphylococcus aureus ATCC 25923. Type of assay: functional. Particulars: for MIC: Staphylococcus aureus, ATCC 25923. Summed up:
as §2

Assay [7] has as its system Aspergillus flavus. Briefly: Antifungal activity against Aspergillus flavus NCIM 524. Type of assay: functional. The following applies: for MIC: Aspergillus flavus, NCIM 524. In short, it runs like this:
as §1

In assay [8] the test system is Klebsiella pneumoniae. The assay is described as follows: Antibacterial activity against Klebsiella pneumoniae. The following applies: for MIC: Klebsiella pneumoniae. Type of assay: functional. Summed up:
as §2

Consider 13 compounds from ChEMBL document CHEMBL1143805, “Synthesis and antimicrobial activities of some novel 1,2,4-triazolo[3,4-b]-1,3,4-thiadiazoles and 1,2,4-triazolo[3,4-b]-1,3,4-thiadiazines carrying thioalkyl and sulphonyl phenoxy moieties” (2007).

≈ marks a conversion by molar mass, not a printed value.

Broadly, the MIC is the least concentration at which growth counts as inhibited. Read a high MIC as weaker potency. With `CSc1ccc(OCc2nnc3sc(Cc4ccccc4)nn23)cc1`, the “inhibition zone (IZ)” value in assay [1], in assay [2], in assay [3], in assay [4], in assay [5] and in assay [6] was 16 mm in each case. For the same compound, the “inhibition zone (IZ)” value in assay [7] and in assay [8] was 16 mm in each case. Moreover, the MIC in assay [1], in assay [2], in assay [3], in assay [4], in assay [5] and in assay [6] was 6.25 µg/mL (≈ 17 µM) in each case. Further, the minimal inhibitory concentration (MIC) in assay [7] and in assay [8] was 6.25 µg/mL (≈ 17 µM) each time.
Consider `CS(=O)(=O)c1ccc(OCc2nnc3sc(-c4ccccc4)nn23)cc1`, for which the “inhibition zone (IZ)” value was 11 mm in assay [1]; 11 mm in assay [2]; 11 mm in assay [3]; 11 mm in assay [4]; below 10 mm in assay [5]; 11 mm in assay [6]. The “inhibition zone (IZ)” value in assay [7] and in assay [8] was 11 mm in each case. The MIC in assay [1] is 12.5 µg/mL (≈ 32.3 µM); in assay [2], 12.5 µg/mL (≈ 32.3 µM); in assay [3] it was 12.5 µg/mL (≈ 32.3 µM); in assay [4], 12.5 µg/mL (≈ 32.3 µM); in assay [5], 25 µg/mL (≈ 64.7 µM); in assay [6], 12.5 µg/mL (≈ 32.3 µM). The MIC in assay [7] and in assay [8] was 12.5 µg/mL (≈ 32.3 µM) throughout.
Consider `CCSc1ccc(OCc2nnc3sc(-c4ccccc4N)nn23)cc1`, for which the “inhibition zone (IZ)” value in assay [1], in assay [2], in assay [3], in assay [4], in assay [5] and in assay [6] was below 10 mm in each case. In addition, the “inhibition zone (IZ)” value in assay [7] and in assay [8] was below 10 mm throughout. Besides, the minimum inhibitory concentration (MIC) in assay [1], in assay [2], in assay [3], in assay [4], in assay [5] and in assay [6] was 25 µg/mL (≈ 65.2 µM) throughout. Also, the MIC in assay [7] and in assay [8] was 25 µg/mL (≈ 65.2 µM) each time.
With `CCSc1ccc(OCc2nnc3sc(-c4ccc(C)cc4)nn23)cc1`, the “inhibition zone (IZ)” value in assay [1] is below 10 mm; in assay [2], 16 mm; in assay [3], 16 mm; in assay [4], below 10 mm; in assay [5] it was 16 mm; in assay [6] it was 16 mm. Besides, the “inhibition zone (IZ)” value in assay [7] is given as below 10 mm; in assay [8], 16 mm. Moreover, the MIC in assay [1] came to 25 µg/mL (≈ 65.4 µM); in assay [2], 6.25 µg/mL (≈ 16.3 µM); in assay [3], 6.25 µg/mL (≈ 16.3 µM); in assay [4], 25 µg/mL (≈ 65.4 µM); in assay [5], 6.25 µg/mL (≈ 16.3 µM); in assay [6], 6.25 µg/mL (≈ 16.3 µM). Further, the MIC in assay [7] came to 25 µg/mL (≈ 65.4 µM); in assay [8], 6.25 µg/mL (≈ 16.3 µM).
Regarding `COc1ccc(-c2nn3c(COc4ccc(SC)cc4)nnc3s2)cc1`, the “inhibition zone (IZ)” value in assay [1], in assay [2], in assay [3], in assay [4], in assay [5] and in assay [6] was 16 mm each time. The “inhibition zone (IZ)” value in assay [7] and in assay [8] was 16 mm throughout. Besides, the MIC in assay [1], in assay [2], in assay [3], in assay [4], in assay [5] and in assay [6] was 6.25 µg/mL (≈ 16.3 µM) in each case. For the same compound, the MIC in assay [7] and in assay [8] was 6.25 µg/mL (≈ 16.3 µM) in each case.
As to `CSc1ccc(OCc2nnc3sc(-c4cccc(Cl)c4Cl)nn23)cc1`, the “inhibition zone (IZ)” value in assay [1], in assay [2], in assay [3], in assay [4], in assay [5] and in assay [6] was 16 mm in each case. Besides, the “inhibition zone (IZ)” value in assay [7] and in assay [8] was 16 mm in each case. Moreover, the MIC in assay [1], in assay [2], in assay [3], in assay [4], in assay [5] and in assay [6] was 6.25 µg/mL (≈ 14.8 µM) throughout. The MIC in assay [7] and in assay [8] was 6.25 µg/mL (≈ 14.8 µM) each time.
As for `CS(=O)(=O)c1ccc(OCc2nnc3n2N=C(c2ccc(Cl)cc2Cl)CS3)cc1`, the “inhibition zone (IZ)” value is on record as 11 mm in assay [1]; 11 mm in assay [2]; 11 mm in assay [3]; 11 mm in assay [4]; below 10 mm in assay [5]; 11 mm in assay [6]. Also, the “inhibition zone (IZ)” value in assay [7] and in assay [8] was 11 mm in each case. The minimum inhibitory concentration (MIC) turned out to be 12.5 µg/mL (≈ 26.6 µM) in assay [1]; 12.5 µg/mL (≈ 26.6 µM) in assay [2]; 12.5 µg/mL (≈ 26.6 µM) in assay [3]; 12.5 µg/mL (≈ 26.6 µM) in assay [4]; 25 µg/mL (≈ 53.3 µM) in assay [5]; 12.5 µg/mL (≈ 26.6 µM) in assay [6]. In addition, the MIC in assay [7] and in assay [8] was 12.5 µg/mL (≈ 26.6 µM) throughout.
For the compound `CS(=O)(=O)c1ccc(OCc2nnc3n2N=C(c2ccc(O)c(C(N)=O)c2)CS3)cc1`, the “inhibition zone (IZ)” value in assay [1] is 11 mm; in assay [2], 11 mm; in assay [3], 11 mm; in assay [4] it was 11 mm; in assay [5], below 10 mm; in assay [6], 11 mm. Also, the “inhibition zone (IZ)” value in assay [7] and in assay [8] was 11 mm throughout. Moreover, the minimal inhibitory concentration (MIC) worked out at 12.5 µg/mL (≈ 27.2 µM) in assay [1]; 12.5 µg/mL (≈ 27.2 µM) in assay [2]; 12.5 µg/mL (≈ 27.2 µM) in assay [3]; 12.5 µg/mL (≈ 27.2 µM) in assay [4]; 25 µg/mL (≈ 54.4 µM) in assay [5]; 12.5 µg/mL (≈ 27.2 µM) in assay [6]. The MIC in assay [7] and in assay [8] was 12.5 µg/mL (≈ 27.2 µM) throughout.
As for `CCSc1ccc(OCc2nnc3sc(-c4cccc(Cl)c4Cl)nn23)cc1`, the “inhibition zone (IZ)” value in assay [1], in assay [2], in assay [3], in assay [4], in assay [5] and in assay [6] was below 10 mm in each case. Also, the “inhibition zone (IZ)” value in assay [7] and in assay [8] was below 10 mm throughout. Besides, the MIC in assay [1], in assay [2], in assay [3], in assay [4], in assay [5] and in assay [6] was 25 µg/mL (≈ 57.2 µM) each time. Moreover, the MIC in assay [7] and in assay [8] was 25 µg/mL (≈ 57.2 µM) throughout.
For the compound `CSc1ccc(OCc2nnc3sc(-c4ccc(C)cc4)nn23)cc1`, the “inhibition zone (IZ)” value in assay [1], in assay [2], in assay [3], in assay [4], in assay [5] and in assay [6] was 16 mm each time. For the same compound, the “inhibition zone (IZ)” value in assay [7] and in assay [8] was 16 mm in each case. In addition, the minimum inhibitory concentration (MIC) in assay [1], in assay [2], in assay [3], in assay [4], in assay [5] and in assay [6] was 6.25 µg/mL (≈ 17 µM) each time. Besides, the MIC in assay [7] and in assay [8] was 6.25 µg/mL (≈ 17 µM) each time.
For the compound `CSc1ccc(OCc2nnc3sc(-c4ccc(N)cc4)nn23)cc1`, the “inhibition zone (IZ)” value in assay [1], in assay [2], in assay [3], in assay [4], in assay [5] and in assay [6] was 16 mm each time. Further, the “inhibition zone (IZ)” value in assay [7] and in assay [8] was 16 mm throughout. In addition, the minimum inhibitory concentration (MIC) in assay [1], in assay [2], in assay [3], in assay [4], in assay [5] and in assay [6] was 6.25 µg/mL (≈ 16.9 µM) each time. Further, the minimal inhibitory concentration (MIC) in assay [7] and in assay [8] was 6.25 µg/mL (≈ 16.9 µM) throughout.
On to `CS(=O)(=O)c1ccc(OCc2nnc3sc(-c4cccc(Cl)c4Cl)nn23)cc1`, for which the “inhibition zone (IZ)” value in assay [1], in assay [2], in assay [3], in assay [4], in assay [5] and in assay [6] was 16 mm in each case. The “inhibition zone (IZ)” value in assay [7] and in assay [8] was 16 mm throughout. The MIC in assay [1], in assay [2], in assay [3], in assay [4], in assay [5] and in assay [6] was 6.25 µg/mL (≈ 13.7 µM) throughout. For the same compound, the MIC in assay [7] and in assay [8] was 6.25 µg/mL (≈ 13.7 µM) throughout.
As for `O=C(O)c1cn(C2CC2)c2cc(N3CCNCC3)c(F)cc2c1=O` [CIPROFLOXACIN], the inhibition zone (IZ) is 25 mm in assay [2], 30 mm in assay [3], 22 mm in assay [6] and 23 mm in assay [8]. The figures for the MIC in assay [6] and in assay [8] were 1.56 µg/mL (≈ 4.71 µM) and 6.25 µg/mL (≈ 18.9 µM), respectively.
